Assays:
[1] = Tmax in healthy human at 400 mg, po qd coadministered with 900 mg, po thrice weekly of rifapentine on day 5 post compound dose measured on day 19 post compound dose by HPLC; format: ADME, organism-based; settings: in vivo
Summary of the method: (§1)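 Healthy volunteers took oral MXF 400 mg once daily with a continental breakfast (750 kcal, 20% fat). Sampling was on day 4 (after four doses, MXF alone) or on day 19 (with 900 mg RPT thrice weekly added from day 5; 72-h sampling). Plasma MXF was measured by validated HPLC with fluorescence detection (standard curve 0.20–15 µg/ml). Tmax was derived noncompartmentally.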

[2] = AUC (0 to 24 hrs ) in healthy human at 400 mg, po qd coadministered with 900 mg, po thrice weekly of rifapentine on day 5 post compound dose measured on day 19 post compound dose by HPLC; format: ADME, organism-based; set-up: time < 24 hr, dose 400 mg, route oral; settings: plasma
[3] = Cmax in healthy human at 400 mg, po qd coadministered with 900 mg, po thrice weekly of rifapentine on day 5 post compound dose measured on day 19 post compound dose by HPLC; format: ADME, organism-based; set-up: dose 400 mg, route oral; settings: in vivo
[4] = test system: Homo sapiens; experiment: AUC (0 to 48 hrs) in healthy human assessed as 25-desacetyl-rifapentine level at 900 mg, po administered as a single dose measured on day 5 post compound dose by HPLC; format: ADME, organism-based, Plasma; set-up: dose 900 mg, time < 48 hr, route oral; settings: in vivo
Summary of the method: (§2)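 Blood was drawn predose and at 2, 4, 6, 8, 10, 12, 24, 34 and 48 h after the first dose (day 5), and again on day 19 after 7 thrice-weekly doses (72-h sampling). Rifapentine and 25-desacetyl-rifapentine were measured by validated HPLC-UV with trimipramine as internal standard. Parameters came from noncompartmental analysis, with AUC truncated at 48 h.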

[5] = test system: Homo sapiens; experiment: Tmax in healthy human assessed as 25-desacetyl-rifapentine level at 900 mg, po administered as a single dose measured on day 5 post compound dose by HPLC; format: ADME, organism-based; settings: in vivo
Summary of the method: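 Healthy volunteers took a single oral 900 mg rifapentine dose on day 5, after a continental breakfast (750 kcal, 20% fat), alongside ongoing 400 mg daily MXF. Plasma was sampled predose and at 2, 4, 6, 8, 10, 12, 24, 34 and 48 h. 25-desacetyl-RPT was measured by validated HPLC with UV detection and trimipramine internal standard. Tmax was derived noncompartmentally.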

[6] = test system: Homo sapiens; experiment: AUC (0 to 48 hrs) in healthy human assessed as 25-desacetyl-rifapentine level at 900 mg, po thrice weekly measured on day 19 post compound dose by HPLC; format: ADME, organism-based, Plasma; set-up: dose 900 mg, time < 48 hr, route oral; settings: in vivo; summary of the method: as §2
[7] = AUC (0 to 24 hrs ) in healthy human at 400 mg, po qd measured on day 4 by HPLC; format: ADME, organism-based; set-up: time < 24 hr, dose 400 mg, route oral; settings: plasma
[8] = Tmax in healthy human at 400 mg, po qd measured on day 4 by HPLC; format: ADME, organism-based; settings: in vivo; summary of the method: as §1
[9] = test system: Homo sapiens; experiment: Toxicity in healthy human assessed as incidence of adverse events at 400 mg, po qd coadministered with 900 mg, po thrice weekly of rifapentine on day 5 post compound dose measured on day 19 post compound dose; format: organism-based; settings: in vivo
Summary of the method: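 Doses were given after a continental breakfast, with no other medications, alcohol or smoking allowed. Adherence was tracked by pill counts and medication diaries, and adverse events were recorded during and after dosing.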

[10] = test system: Homo sapiens; experiment: Ratio of Half life in healthy human at 900 mg, po thrice weekly measured on day 19 post compound dose to Half life in healthy human at 900 mg, po administered as a single dose measured on day 5; settings: in vivo
[11] = Half life in healthy human at 900 mg, po administered as a single dose measured on day 5 post compound dose by HPLC; format: ADME, organism-based; settings: in vivo; summary of the method: as §2
[12] = Tmax in healthy human at 900 mg, po administered as a single dose measured on day 5 post compound dose by HPLC; format: ADME, organism-based; settings: in vivo
Summary of the method: (§3)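 Healthy volunteers took oral RPT 900 mg thrice weekly, alongside MXF 400 mg daily, after a 750-kcal breakfast. Plasma was sampled over 48 h after the first RPT dose (day 5) and over 72 h after the seventh dose (day 19). RPT was measured by validated HPLC-UV with a trimipramine internal standard. Parameters were derived noncompartmentally, with AUC over 48 h, and compared as day 19/day 5 geometric mean ratios with 90% CI.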

[13] = AUC (0 to 48 hrs) in healthy human at 900 mg, po thrice weekly measured on day 19 post compound dose by HPLC; format: ADME, organism-based; set-up: time < 48 hr, dose 900 mg, route oral; settings: plasma; summary of the method: as §2
[14] = Half life in healthy human at 900 mg, po thrice weekly measured on day 19 post compound dose by HPLC; format: ADME, organism-based; settings: in vivo; summary of the method: as §2
[15] = test system: Homo sapiens; experiment: Volume of distribution in healthy human at 900 mg, po thrice weekly measured on day 19 post compound dose by HPLC; format: ADME, organism-based; settings: in vivo; summary of the method: as §2
[16] = test system: Homo sapiens; experiment: Ratio of Tmax in healthy human at 900 mg, po thrice weekly measured on day 19 post compound dose to Tmax in healthy human at 900 mg, po administered as a single dose measured on day 5; settings: in vivo
[17] = Tmax in healthy human at 900 mg, po thrice weekly measured on day 19 post compound dose by HPLC; format: ADME, organism-based; settings: in vivo; summary of the method: as §3
[18] = Cmax in healthy human at 900 mg, po thrice weekly measured on day 19 post compound dose by HPLC; format: ADME, organism-based; set-up: dose 900 mg, route oral; settings: in vivo; summary of the method: as §2
[19] = test system: Homo sapiens; experiment: Ratio of Volume of distribution in healthy human at 900 mg, po thrice weekly measured on day 19 post compound dose to Volume of distribution in healthy human at 900 mg, po administered as a single dose measured on day 5; settings: in vivo
[20] = test system: Homo sapiens; experiment: Ratio of Apparent oral clearance in healthy human at 900 mg, po thrice weekly measured on day 19 post compound dose to Apparent oral clearance in healthy human at 900 mg, po administered as a single dose measured on day 5; settings: in vivo
[21] = Cmax in healthy human at 900 mg, po administered as a single dose measured on day 5 post compound dose by HPLC; format: ADME, organism-based; set-up: dose 900 mg, route oral; settings: in vivo; summary of the method: as §2
[22] = AUC (0 to 48 hrs) in healthy human at 900 mg, po administered as a single dose measured on day 5 post compound dose by HPLC; format: ADME, organism-based; set-up: time < 48 hr, dose 900 mg, route oral; settings: plasma; summary of the method: as §2
[23] = Apparent oral clearance in healthy human at 900 mg, po administered as a single dose measured on day 5 post compound dose by HPLC; format: ADME, organism-based; settings: in vivo; summary of the method: as §2
[24] = Apparent oral clearance in healthy human at 900 mg, po thrice weekly measured on day 19 post compound dose by HPLC; format: ADME, organism-based; settings: in vivo; summary of the method: as §2
[25] = test system: Homo sapiens; experiment: Ratio of Cmax in healthy human at 900 mg, po thrice weekly measured on day 19 post compound dose to Cmax in healthy human at 900 mg, po administered as a single dose measured on day 5; settings: in vivo
[26] = test system: Homo sapiens; experiment: Volume of distribution in healthy human at 900 mg, po administered as a single dose measured on day 5 post compound dose by HPLC; format: ADME, organism-based; settings: in vivo; summary of the method: as §2
[27] = test system: Homo sapiens; experiment: Ratio of AUC (0 to 48 hrs) in healthy human at 900 mg, po thrice weekly measured on day 19 post compound dose to AUC (0 to 48 hrs) in healthy human at 900 mg, po administered as a single dose measured on day 5 post compound dose; format: ADME, organism-based; settings: in vivo; summary of the method: as §3

SMILES: COc1c(N2C[C@@H]3CCCN[C@@H]3C2)c(F)cc2c(=O)c(C(=O)O)cn(C3CC3)c12 [MOXIFLOXACIN]
- Tmax [1]: 2.6 h
- AUC at 24 h [2]: 34.4 µg·h/mL
- Cmax [3]: 3330 ng/mL
- AUC [4]: 461.7 µg·h/mL
- Tmax [5]: 24.9 h
- AUC [6]: 369.9 µg·h/mL
- AUC at 24 h [7]: 41.9 µg·h/mL
- Tmax [8]: 2.37 h
- Activity [9]: Non-toxic

SMILES: CO[C@H]1/C=C/O[C@@]2(C)Oc3c(C)c(O)c4c(O)c(c(/C=N/N5CCN(C6CCCC6)CC5)c(O)c4c3C2=O)NC(=O)/C(C)=C\C=C\[C@H](C)[C@H](O)[C@@H](C)[C@@H](O)[C@@H](C)[C@H](OC(C)=O)[C@@H]1C [RIFAPENTINE]
- Ratio [10]: 0.78
- half-life [11]: 18.5 h
- Tmax [12]: 5.08 h
- AUC at 48 h [13]: 410 µg·h/mL
- half-life [14]: 14.8 h
- Vd [15]: 43.7 L
- Ratio [16]: 0.93
- Tmax [17]: 4.77 h
- Cmax [18]: 21200 ng/mL
- Ratio [19]: 1.07
- Ratio [20]: 1.36
- Cmax [21]: 21900 ng/mL
- AUC(0-t) at 48 h [22]: 513 µg·h/mL
- CL/F [23]: 26.5 mL/min
- CL/F [24]: 36.2 mL/min
- Ratio [25]: 0.96
- Vd [26]: 40.7 L
- Ratio AUC [27]: 0.8

Reference: ChEMBL document CHEMBL1671633 (Antimicrob Agents Chemother, 2008)
